Test results from article PMC8158791 (ACS Omega, 2021).

Assays:
[1] = system: chloroquine-sensitive strain 3D7 of Plasmodium falciparum; assay: In vitro antimalarial assay; type: cell-based; settings: for IC50: Plasmodium falciparum, 3D7, 72 h, read-out: IC50 Pf3D7; for selectivity index (SI) Pf3D7: ratio CC50 (VERO)/IC50 (Pf3D7); for activity in CQ-sensitive strain (in words): 3D7
[2] = system: chloroquine-resistant strain K1 of Plasmodium falciparum; assay: In vitro antimalarial assay; type: cell-based; settings: for IC50: Plasmodium falciparum, K1, 72 h, read-out: IC50 PfK1; for selectivity index (SI) PfK1: ratio CC50 (VERO)/IC50 (PfK1)
[3] = system: Plasmodium yoelii nigeriensis (a multidrug-resistant) parasite; assay: In vivo antimalarial assay in Swiss mice; settings: for cure on day 28: cured/treated; for survival on day 28: survivors/treated
In short: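 Multidrug-resistant P. yoelii nigeriensis infection in albino Swiss mice, five per group. Test compound given orally at 100 mg/kg daily × 4 days. Reference: α/β-arteether 7.5 mg/kg × 3 days. Untreated infected controls were included. Parasitaemia was assessed by Giemsa-stained smears, with % suppression on day 4 post infection. Survival and cure were followed to day 28, and MST was recorded.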

VERO cell line = assay: Cytotoxicity assay against Vero cell line; type: cell-based, monkey; settings: read-out: cytotoxicity CC50 in VERO cell line; VERO cells, 72 h, resazurin
[4] = Cytotoxicity assay against Vero cell line; type: cell-based, monkey; settings: monkey, Vero cells (monkey kidney cell line)
[5] = 100 mg/kg × 4 days, oral, P. yoelii-MDR
[6] = 7.5 mg/kg × 3 days, reference drug

| SMILES | IC50 [1] [µM] | selectivity index (SI) Pf3D7 [1] | IC50 [2] [µM] | selectivity index (SI) PfK1 [2] | also measured |
| --- | --- | --- | --- | --- | --- |
| CN(c1ccnc2cc(Cl)ccc12)[C@@H](Cc1ccccc1)CN1CCOCC1 [10a, (S)-7-Chloro-N-methyl-N-(1-morpholino-3-phenylpropan-2-yl)quinolin-4-amine] | 1.2 ± 0.78 | 28 | 1.38 ± 0.07 | 24 |  |
| CCN(CC)C[C@H](CC(C)C)N(C)c1ccnc2cc(C(F)(F)F)ccc12 [9i, (S)-N^1,N^1-diethyl-N^2,4-dimethyl-N^2-(7-(trifluoromethyl)quinolin-4-yl)pentane-1,2-diamine] | 3.8 ± 1.05 | 14 | 2.5 ± 1.03 | 21 |  |
| CCN(CC)CCCC(C)Nc1ccnc2cc(Cl)ccc12 (centres unmarked) [chloroquine, reference compound] |  |  | 0.795 ± 0.15 |  |  |
| CC(C)C[C@@H](CN1CCCCC1)N(C)c1ccnc2cc(C(F)(F)F)ccc12 [9g, (S)-N-Methyl-N-(4-methyl-1-(piperidin-1-yl)pentan-2-yl)-7-(trifluoromethyl)quinolin-4-amine] | 2 ± 0.06 | 21 | 2.04 ± 0.4 | 21 |  |
| CC(C)C[C@@H](CN1CCCC1)N(C)c1ccnc2cc(C(F)(F)F)ccc12 [9h, (S)-N-Methyl-N-(4-methyl-1-(pyrrolidin-1-yl)pentan-2-yl)-7-(trifluoromethyl)quinolin-4-amine] | 1.24 | 42 | 1.6 ± 0.91 | 33 |  |
| CN(c1ccnc2cc(Cl)ccc12)[C@@H](Cc1ccccc1)CN1CCCCC1 [10b, (S)-7-Chloro-N-methyl-N-(1-phenyl-3-(piperidin-1-yl)propan-2-yl)quinolin-4-amine] | 0.28 ± 0.13 |  | 0.49 ± 0.15 | 142 |  |
| CN(c1ccnc2cc(C(F)(F)F)ccc12)[C@@H](Cc1ccccc1)CN1CCCC1 [10g, (S)-N-Methyl-N-(1-phenyl-3-(pyrrolidin-1-yl)propan-2-yl)-7-(trifluoromethyl)quinolin-4-amine] | 0.68 ± 0.16 | 58 | 1.77 | 22 | MST ([3]; 100 mg/kg × 4 days, oral): 7.2 days; % suppression on day 4 post infection [3, 5]: 62.30%; cure on day 28 ([3]; 100 mg/kg × 4 days, oral): 0/5 cured; survival on day 28 ([3]; 100 mg/kg × 4 days, oral): 0/5 |
| CN(c1ccnc2cc(C(F)(F)F)ccc12)[C@@H](Cc1ccccc1)CN1CCCCC1 [10f, (S)-N-Methyl-N-(1-phenyl-3-(piperidin-1-yl)propan-2-yl)-7-(trifluoromethyl)quinolin-4-amine] | 1.37 ± 0.52 |  |  |  | activity in CQ-sensitive strain (in words) [1]: inactive |
| CC(C)C[C@@H](CN1CCOCC1)N(C)c1ccnc2cc(C(F)(F)F)ccc12 [9f, (S)-N-Methyl-N-(4-methyl-1-morpholinopentan-2-yl)-7-(trifluoromethyl)quinolin-4-amine] | 2.72 ± 1.44 | 25 | 2.25 ± 0.77 | 30 |  |
| CC(C)C[C@@H](CN1CCCC1)N(C)c1ccnc2cc(Cl)ccc12 [9d, (S)-7-Chloro-N-methyl-N-(4-methyl-1-(pyrrolidin-1-yl)pentan-2-yl)quinolin-4-amine] | 0.08 | 588 | 0.18 ± 0.15 | 261 | MST ([3]; 100 mg/kg × 4 days, oral): 9.4 days; % suppression on day 4 post infection [3, 5]: 99.99%; cure on day 28 ([3]; 100 mg/kg × 4 days, oral): 0/5 cured; survival on day 28 ([3]; 100 mg/kg × 4 days, oral): 0/5 |
| CCN(CC)C[C@H](CC(C)C)N(C)c1ccnc2cc(Cl)ccc12 [9e, (S)-N^2-(7-Chloroquinolin-4-yl)-N^1,N^1-diethyl-N^2,4-dimethylpentane-1,2-diamine] | 0.23 ± 0.1 | 262 | 0.54 ± 0.03 | 112 |  |
| CN(CCCN1CCCC1)c1ccnc2cc(Cl)ccc12 [11b, 7-Chloro-N-methyl-N-(3-(pyrrolidin-1-yl)propyl)quinolin-4-amine] | 0.19 | 422 | 0.11 ± 0.07 | 729 | CC50 (VERO cell line): 80.2 µM; MST ([3]; 100 mg/kg × 4 days, oral): 8.8 days; % suppression on day 4 post infection [3, 5]: 99.8%; cure on day 28 ([3]; 100 mg/kg × 4 days, oral): 0/5 cured; survival on day 28 ([3]; 100 mg/kg × 4 days, oral): 0/5 |
| CN(CCCN1CCCCC1)c1ccnc2cc(Cl)ccc12 [11a, 7-Chloro-N-methyl-N-(3-(piperidin-1-yl)propyl)quinolin-4-amine] | 0.04 |  | 0.06 ± 0.04 | 1782 | CC50 (VERO cell line): 107 µM |
| CN(c1ccnc2cc(Cl)ccc12)[C@@H](Cc1ccccc1)CN1CCCC1 [10c, (S)-7-Chloro-N-methyl-N-(1-phenyl-3-(pyrrolidin-1-yl)propan-2-yl)quinolin-4-amine] | 0.06 ± 0.16 | 963 | 0.1 | 577 | MST ([3]; 100 mg/kg × 4 days, oral): 9 days; % suppression on day 4 post infection [3, 5]: 93.99%; cure on day 28 ([3]; 100 mg/kg × 4 days, oral): 0/5 cured; survival on day 28 ([3]; 100 mg/kg × 4 days, oral): 0/5 |
| CCN(CC)C[C@H](Cc1ccccc1)N(C)c1ccnc2cc(Cl)ccc12 [10d, (S)-N^2-(7-Chloroquinolin-4-yl)-N^1,N^1-diethyl-N^2-methyl-3-phenylpropane-1,2-diamine] | 0.21 ± 0.11 | 376 | 0.33 ± 0.06 | 240 |  |
| CC(C)CC(CN1CCOCC1)N(C)c1ccnc2cc(Cl)ccc12 (centres unmarked) [9b, 7-Chloro-N-methyl-N-(4-methyl-1-morpholinopentan-2-yl)quinolin-4-amine] | 1.16 ± 0.26 | 44 | 1.19 ± 0.53 | 43 | CC50 (VERO cell line): 50.8 µM |
| CCN(CC)C[C@H](Cc1ccccc1)N(C)c1ccnc2cc(C(F)(F)F)ccc12 [10h, (S)-N^1,N^1-Diethyl-N^2-methyl-3-phenyl-N^2-(7-(trifluoromethyl)quinolin-4-yl)propane-1,2-diamine] | 1.75 ± 0.16 |  |  |  | activity in CQ-sensitive strain (in words) [1]: inactive |
| CN(CCCN1CCCC1)c1ccnc2cc(C(F)(F)F)ccc12 [11d, N-Methyl-N-(3-(pyrrolidin-1-yl)propyl)-7-(trifluoromethyl)quinolin-4-amine] | 0.09 ± 0.02 |  | 0.31 ± 0.15 | 252 | CC50 (VERO cell line): 78.2 µM; MST ([3]; 100 mg/kg × 4 days, oral): 8.8 days; % suppression on day 4 post infection [3, 5]: 99.85%; cure on day 28 ([3]; 100 mg/kg × 4 days, oral): 0/5 cured; survival on day 28 ([3]; 100 mg/kg × 4 days, oral): 0/5 |
| CCO[C@H]1O[C@@H]2O[C@@]3(C)CC[C@H]4[C@H](C)CC[C@@H]([C@H]1C)[C@@]24OO3 [α/β-arteether, reference compound] |  |  |  |  | % suppression on day 4 post infection [3, 6]: 100%; MST [3, 6]: >28 days; cure on day 28 [3, 6]: 5/5 cured; survival on day 28 [3, 6]: 5/5 |
| CN(c1ccnc2cc(C(F)(F)F)ccc12)[C@@H](Cc1ccccc1)CN1CCOCC1 [10e, (S)-N-Methyl-N-(1-morpholino-3-phenylpropan-2-yl)-7-(trifluoromethyl)quinolin-4-amine] | 3.89 ± 0.5 |  |  |  | activity in CQ-sensitive strain (in words) [1]: inactive |
| CC(C)C[C@@H](CN1CCCCC1)N(C)c1ccnc2cc(Cl)ccc12 [9c, (S)-7-Chloro-N-methyl-N-(4-methyl-1-(piperidin-1-yl)pentan-2-yl)quinolin-4-amine] | 0.15 ± 0.14 | 463 | 0.42 ± 0.23 | 166 |  |
| CN(CCCN1CCOCC1)c1ccnc2cc(C(F)(F)F)ccc12 [11c, N-Methyl-N-(3-morpholinopropyl)-7-(trifluoromethyl)quinolin-4-amine] | 0.88 ± 0.28 | >227 | 0.82 ± 0.06 | >243 |  |
| COc1cc([C@@H]2c3cc4c(cc3[C@H](O)[C@H]3COC(=O)[C@H]23)OCO4)cc(OC)c1OC [Podophyllotoxin, reference compound] |  |  |  |  | CC50 at 72 h [4]: 4 µM |
